Reference: paper PMC4857052 (Molecular pharmacology, 2012)
Several values for one entry are separate records, joined by “and”; a condition that tells them apart may be missing. Identical values can stand only once. Like-named read-outs stand apart in the source and are kept apart here.

Legend:
[1] = tested on: variant surface glycoprotein; test: Effect on glycosylation / variant surface glycoprotein content; format: cell-based, Trypanosoma brucei brucei; details: 100 μM
[2] = tested on: T. b. brucei bloodstream forms strain 427 WT; test: Alamar blue drug sensitivity assay, wild-type; format: cell-based, Trypanosoma brucei brucei; details: for EC50: Trypanosoma brucei
In short: (§1)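 Bloodstream-form T. b. brucei s427 grown in HMI-9 with 10% FBS at 37°C under 5% CO2. Resistant lines were made by months of stepwise-increasing exposure to the analog, then cloned by limiting dilution. Viability was read by resazurin (Alamar blue) reduction. Thymidine rescue was tested by adding 100 μM thymidine.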

[3] = tested on: 5FOARes T. b. brucei; test: Alamar blue drug sensitivity assay, 5FOARes; format: cell-based, Trypanosoma brucei brucei
In short: as §1

[4] = tested on: DNA of T. brucei bloodstream forms; test: Incorporation into DNA; format: cell-based, Trypanosoma brucei brucei; details: 100 μM, 12 hours; natural deoxynucleotides 500-5000-fold above detection limit
In short: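 Bloodstream forms were exposed to 100 μM test compound for 12 h (37°C, 5% CO2), with untreated parallel controls. DNA was extracted by SDS/RNase A lysis overnight at 37°C and phenol/chloroform, then digested with 1000 units exonuclease III at 37°C for 48 h. The digest was mixed 1:3 with acetonitrile, centrifuged, and the supernatant analysed by HILIC–high-resolution LC-MS.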

[5] = tested on: 5F-2′dURes T. b. brucei; test: Alamar blue drug sensitivity assay, 5F-2′dURes; format: cell-based, Trypanosoma brucei brucei
In short: as §1

[6] = tested on: 5F-2′dURes cells; test: Metabolomic analysis of treated 5F-2′dURes cells; format: cell-based, Trypanosoma brucei brucei; details: 100 μM, 8 hours
[7] = tested on: 5FURes T. b. brucei; test: Alamar blue drug sensitivity assay, 5FURes; format: cell-based, Trypanosoma brucei brucei
In short: as §1

[8] = target: TbU2; details: read-out: Ki, U2; procyclic forms (PCF); ref De Koning and Jarvis (1998), Papageorgiou et al. (2005), Gudin et al. (2006); cited from earlier work
[9] = tested on: TbT1 (P1-type nucleoside transporter); test: [3H]-thymidine transport in bloodstream forms; format: cell-based, Trypanosoma brucei brucei; details: for effect on [3H]-thymidine transport (in words): bloodstream forms
[10] = target: TbU1; details: procyclic forms (PCF); NE = no effect on uptake at concentration indicated; ref De Koning and Jarvis (1998), Papageorgiou et al. (2005), Gudin et al. (2006); cited from earlier work
[11] = tested on: T. b. brucei bloodstream forms; test: [3H]-orotic acid uptake, wild-type bloodstream forms; format: cell-based, Trypanosoma brucei brucei
[12] = tested on: 5-FOARes trypanosomes; test: [3H]-orotic acid uptake, 5-FOARes versus wild-type; format: cell-based, Trypanosoma brucei brucei; details: over 10 min; two experiments
In short: (§2)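 Log-phase cells were washed into HEPES/bicarbonate glucose buffer (pH 7.3) at 1 × 10^8/ml and mixed with an equal volume of [3H]-permeant, with or without unlabeled competitor, at ambient temperature. Uptake was stopped with ice-cold buffer containing saturating unlabeled permeant, then cells were spun through oil. Counts were corrected for nonspecific binding and Km, Vmax and Ki obtained by curve fitting. Runs were in triplicate. Thymidine: 10 μM label, 15 min. Orotic acid: 10 min.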

[13] = tested on: s427WT T. b. brucei bloodstream forms; test: Kinetic parameters of pyrimidine transport in wild-type bloodstream forms; format: cell-based, Trypanosoma brucei brucei; details: [3H]-permeant; strain s427WT
In short: as §2

[14] = target: P1-type nucleoside transporter; test: [3H]-inosine uptake in bloodstream forms; format: cell-based, Trypanosoma brucei brucei; details: read-out: Ki for inhibition of inosine uptake; monophasic, n = 4
In short: as §2

[15] = tested on: 5F-2′dURes trypanosomes; test: [3H]-thymidine uptake in 5F-2′dURes; format: cell-based, Trypanosoma brucei brucei
In short: as §2

[16] = resistance factor: IC50(resistant clone)/IC50(WT)

**Q.** Which results are given for `O=c1[nH]c(=O)n([C@H]2C[C@H](O)[C@@H](CO)O2)cc1F` [5Fl-2’-dUrd, 5-fluoro-2′-deoxyuridine]?
**A.** changes in variant surface glycoprotein content [1]: no detectable changes; EC50 ([2]; read-out: EC50, WT, Mean, Alamar blue assay, wild-type sensitive control strain): 5.2 µM; EC50 ([2]; wild-type, thymidine-free HMI-9 with 100 μM thymidine added): 18.6 ± 3 µM; EC50 ([2]; wild-type, thymidine-free version of HMI-9): 0.77 ± 0.3 µM; reduction of sensitivity by addition of 100 μM thymidine ([2]; wild-type): 24 fold; EC50 ([3]; Trypanosoma brucei, read-out: EC50, 5FOARes, Mean): 31 µM; RF, 5FOARes [3, 16]: 5.9; 5F-dUMP in DNA digest [4]: No 5F-dUMP was detected; reduction of sensitivity by addition of 100 μM thymidine ([5]; 5F-2′dURes cells): > 600 fold; EC50 ([5]; Trypanosoma brucei, read-out: EC50, 5F-2′dURes, Mean): 4300 µM; RF, 5F-2′dURes [5, 16]: 825; increase in dUMP in treated 5F-2′dURes cells relative to untreated wild-type cells [6]: two-fold; EC50 ([7]; Trypanosoma brucei, read-out: EC50, 5FURes, Mean): 3.2 µM; RF, 5FURes [7, 16]: 0.61

**Q.** What does the source list for `Nc1ccn([C@@H]2O[C@H](CO)[C@@H](O)[C@H]2O)c(=O)n1` [Cytidine]?
**A.** Ki [8]: 0.057 ± 0.019 µM; effect on [3H]-thymidine transport (in words) [9]: little or no effect; Ki, U1 [10]: NE, 1000

**Q.** Which “uptake rate as fraction of the transport rate of [3H]-uracil and [3H]-5-FU” value [11] does the source give for `O=C(O)c1cc(=O)[nH]c(=O)[nH]1` [Orotic acid] here?
**A.** ≤ 1%

**Q.** And the “effect on [3H]-thymidine transport (in words)” value [9]?
**A.** little or no effect

**Q.** What about the “reduction of [3H]-orotic acid uptake in 5-FOARes relative to wild-type” value [12] of the same molecule?
**A.** 68.1% and 62.8%

**Q.** For `Cc1cn([C@H]2C[C@H](O)[C@@H](CO)O2)c(=O)[nH]c1=O` [Thymidine], which Km [13] is on record?
**A.** 1240 ± 310 µM

**Q.** What about the Vmax [13] of the same molecule?
**A.** 0.067 ± 0.008 pmol (10^7 cells)^−1s^−1

**Q.** What about the Ki [14] of the same molecule?
**A.** 214 ± 51 µM

**Q.** And the Ki [8]?
**A.** 0.38 ± 0.07 µM

**Q.** And the “rate of [3H]-thymidine transport” value ([9]; 10 μM thymidine, 5-30 min)?
**A.** 0.0015 ± 0.0003 pmol(10^7 cells)^−1s^−1

**Q.** What about the Km ([9]; read-out: Km, T1, bloodstream forms (BSF)) of the same molecule?
**A.** 1240 ± 310 µM

**Q.** What about the “Ki, U1” value [10] of the same molecule?
**A.** NE, 1000

**Q.** What about the “increase in thymidine affinity relative to wild-type” value [15] of the same molecule?
**A.** > 50 fold

**Q.** And the “increase in transport efficiency relative to wild-type” value [15]?
**A.** six-fold

**Q.** And the “Vmax of [3H]-thymidine uptake” value ([15]; 10 μM [3H]-thymidine)?
**A.** 0.013 ± 0.002 pmol(10^7 cells)^−1s^−1

**Q.** What about the Km ([15]; read-out: Km of [3H]-thymidine uptake, 10 μM [3H]-thymidine) of the same molecule?
**A.** 22 ± 3 µM
